In ChEMBL document CHEMBL2057093, “New oxirane derivatives of 1,4-naphthoquinones and their evaluation against T. cruzi epimastigote forms” (Bioorg Med Chem, 2012) one finds CC50, Activity and IC50 data, which are given here for 15 molecules.

A short description of data set [1]: Cytotoxicity against african green monkey Vero cells after 72 hrs by spectrophotometric analysis. Format: cell-based. The settings on record: chlorocebus sabaeus. The method in brief: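 VERO kidney fibroblasts kept in DMEM with 5% fetal bovine serum and HEPES. Seeded at 10^5 cells/well and allowed to adhere 24 h at 37 °C, then exposed to compounds for 72 h. Cells were PBS-washed, fixed in 0.2% formaldehyde, stained 1 h with 0.2% Coomassie Brilliant Blue R-250, and eluted with 1% SDS. Absorbance read at 595 nm. CC50 by Probit from triplicate runs.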

Data set [2] relates to Trypanosoma cruzi. As to the kind of experiment: Antitrypanosomal activity against Trypanosoma cruzi Y epimastigotes assessed as cell death at 50 uM after 72 hrs by propidium iodide staining-based flow cytometric analysis. Format: functional. A digest of the protocol:
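T. cruzi Y epimastigotes at 5 × 10^5 cells/mL exposed to compound at 50 µM for 72 h. Cells then centrifuged (1500 g), washed in PBS and stained with 30 µg/mL propidium iodide for 15 min. Flow cytometry acquired 10,000 events in the epimastigote gate, and PI-positive cells were counted as dead. Mean and SD from at least two independent experiments in duplicate.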
(A flow cytometer gives signals particle by particle.)

In data set [3] the test system is Trypanosoma cruzi. The data set is described as follows: Antitrypanosomal activity against Trypanosoma cruzi Y epimastigotes after 72 hrs by Neubauer counter-based microscopic analysis. Format: functional, organism-based. The method in brief: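 T. cruzi Y epimastigotes (10^6 cells/mL) grown in BHI medium with 10% fetal bovine serum at 28 °C and exposed to compounds from 5 mM DMSO stocks for 72 h. Parasites counted directly in a Neubauer chamber by light microscopy. Untreated and 1% DMSO (v/v) cultures served as negative controls. IC50 (50% growth inhibition) computed by Probit analysis.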

`CC1(C)CC2=C(O1)C(=O)c1ccccc1C2=O`: half-maximal cytotoxicity in data set [1] (CC50 at 72 h) was put at 2.7 µM. Also, the Activity with Trypanosoma cruzi [2] worked out at 91.4%. The IC50 (commonly the concentration needed to halve the response being measured) in the data set with Trypanosoma cruzi [3] is 8.8 µM.
Consider `CC1(C)CCC2=C(O1)C(=O)C1=C(CCCC1)C2=O`, for which the CC50 (in general, the concentration that lowers cell viability or growth by half) at 72 h in data set [1] worked out at 11.7 µM. Moreover, the Activity with Trypanosoma cruzi [2] amounted to 84.2%. In addition, in the data set with Trypanosoma cruzi [3], the 50% inhibitory concentration (IC50) turned out to be 16.3 µM.
For the molecule `CC1(C)CCC2=C(O1)C1(CO1)C1=C(CCCC1)C2=O` (stereo not given), the CC50 at 72 h in data set [1] was determined as 58.1 µM. For the same molecule, the Activity in the data set on Trypanosoma cruzi [2] is 17.9%. Inhibition in the data set with Trypanosoma cruzi [3] was half-maximal at 16.4 µM (IC50).
Molecule `CC1(C)CCC2=C(O1)C(=O)c1ccccc1C2=O` [ALPHA-LAPACHONE] yielded a CC50 at 72 h in data set [1] of 1.2 µM. Also, the Activity in the data set on Trypanosoma cruzi [2] came to 82.7%. Besides, in the data set with Trypanosoma cruzi [3], 3.19 µM corresponded to half-maximal inhibition (IC50).
In data set [1], `O=C(Cn1ccnc1[N+](=O)[O-])NCc1ccccc1` [BENZNIDAZOLE] came in with a CC50 at 72 h of 48 µM. The Activity in the data set on Trypanosoma cruzi [2] was determined as 26.8%. In the data set on Trypanosoma cruzi [3], this molecule came in with an IC50 of 11.5 µM.
With `C=CCOC1=CC(=O)c2ccccc2C12CO2` (stereo not given), the CC50 at 72 h in data set [1] is < 1 µM. Moreover, the Activity in the data set with Trypanosoma cruzi [2] is reported as 84.5%. This molecule displayed an IC50 in the data set on Trypanosoma cruzi [3] of 0.2 µM.
As to `COC1=CC(=O)c2ccccc2C1=O` [2-Methoxy-1,4-naphthoquinone], in data set [1], half-maximal cytotoxicity (CC50 at 72 h) was put at 13 µM. Also, the Activity in the data set with Trypanosoma cruzi [2] was determined as 82.3%. Moreover, in the data set on Trypanosoma cruzi [3], half-maximal inhibition (IC50) was put at 3.19 µM.
The corresponding values for `COC1=CC(=O)c2ccccc2C12CO2` (stereo not given) are 44 µM, 74.2% and 1.13 µM.
Take `O=C1C(Cl)=C(Cl)C2(CO2)c2ccccc21` (stereo not given): in data set [1], the CC50 at 72 h came to 19 µM. Moreover, the Activity in the data set on Trypanosoma cruzi [2] turned out to be 84.7%. Besides, in the data set with Trypanosoma cruzi [3], the IC50 was 9.48 µM.
The corresponding values for `CC1(C)CCC23CC2(O1)C(=O)c1ccccc1C3=O` (stereo not given) are 66 µM, 3.1% and 60.9 µM.
For the molecule `CC1(C)CCC2=C(O1)c1ccccc1C(=O)C2=O` [LAPACHONE], in data set [1], the CC50 at 72 h is < 3.1 µM. For the same molecule, the Activity in the data set with Trypanosoma cruzi [2] amounted to 91.3%. Moreover, the IC50 in the data set on Trypanosoma cruzi [3] is < 3.1 µM.
The molecule `CC1(C)CC2=C(O1)C1(CO1)c1ccccc1C2=O` (stereo not given) showed a cytotoxic concentration (CC50) at 72 h in data set [1] of 19 µM. The Activity in the data set with Trypanosoma cruzi [2] was determined as 88.5%. The same molecule registered an IC50 with Trypanosoma cruzi [3] of 19.3 µM.
As for `CC1(C)CCC2=C(O1)C1(CO1)c1ccccc1C2=O` (stereo not given), the CC50 at 72 h in data set [1] was > 50 µM. Besides, the Activity with Trypanosoma cruzi [2] is 85.6%. Also, in the data set on Trypanosoma cruzi [3], the IC50 was determined as 0.05 µM.
`O=C1C(Cl)=C(Cl)C(=O)c2ccccc21` [Dichlon] displayed a CC50 at 72 h in data set [1] of 6.3 µM. The Activity with Trypanosoma cruzi [2] worked out at 84.3%. The IC50 in the data set on Trypanosoma cruzi [3] was found to be 0.09 µM.
For the molecule `C=CCOC1=CC(=O)c2ccccc2C1=O`, in data set [1], the CC50 at 72 h is < 1 µM. In the data set on Trypanosoma cruzi [2], the Activity was found to be 86.3%. Further, half-maximal inhibition in the data set on Trypanosoma cruzi [3] (IC50) was put at 0.02 µM.
